SMILES strings stand for the structures.

The first assay relates to Blood. Kind of assay: Inhibition of LPS-induced TNFalpha production in human whole blood at 10 uM treated 1 hr before LPS challenge measured after 5 hrs by ELISA. It is filed as functional. Summed up:
(§1)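 Whole blood aliquots preincubated 1 h at 37 °C with test compound (10 or 100 μM solution) or DMSO vehicle, then stimulated with LPS in PBS (final 1 ng/ml). Incubated a further 5 h at 37 °C, stopped on ice 10 min. Plasma separated by centrifugation (3000 rpm, 10 min, 4 °C), stored at −70 °C. Plasma TNF-α quantified by ELISA.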
(In general: ELISA stands for enzyme-linked immunosorbent assay.)
The term inhibition denotes the drop in the measured response relative to a control, in per cent. As to `COC(=O)/C(=C/c1ccc(OC)cc1)Cn1nnnc1-c1ccncc1`, the inhibition at 10 µM is 8.6%.
The same measure, in the same setting: under `COC(=O)/C(=C/c1ccccc1)Cn1nnnc1-c1ccccc1` stands 14.6%; under `COC(=O)/C(=C/c1ccccc1)Cn1nnnc1-c1ccncc1`, 18.2%; under `COC(=O)/C(=C/c1ccc(OC)cc1)Cn1nnnc1-c1cccnc1`, 5.4%.
With `COC(=O)/C(=C/c1ccc(OC)cc1)Cn1nnnc1-c1ccccc1`, the inhibition at 10 µM stood at 22.2%.

The test system of another assay is Blood. Kind of assay: Inhibition of LPS-induced TNFalpha production in human whole blood at 100 uM treated 1 hr before LPS challenge measured after 5 hrs by ELISA. It is filed as functional. Summed up:
as §1
Consider `COC(=O)/C(=C/c1ccc(OC)cc1)Cn1nnnc1-c1ccncc1`, for which 100 µM produced 12.9% inhibition.
The same measure, in the same setting: under `COC(=O)/C(=C/c1ccccc1)Cn1nnnc1-c1ccccc1` stands 35.1%; under `COC(=O)/C(=C/c1ccccc1)Cn1nnnc1-c1ccncc1`, 67%.
In the case of `COC(=O)/C(=C/c1ccc(OC)cc1)Cn1nnnc1-c1cccnc1`, the inhibition at 100 µM turned out to be 30.2%.
`COC(=O)/C(=C/c1ccc(OC)cc1)Cn1nnnc1-c1ccccc1` came in with an inhibition at 100 µM of 46.3%.

The record behind these values is ChEMBL document CHEMBL1155213, “Solvent free synthesis of 1,5-disubstituted tetrazoles derived from Baylis Hillman acetates as potential TNF-alpha inhibitors” (2009).
